ChEMBL document CHEMBL1152843, “Synthesis of new series of 5,6-dihydro-4H-1,2-oxazines via hetero Diels-Alder reaction and evaluation of antimicrobial activity” (2009)
Values after ≈ are worked out from the molar mass of the structure shown.

How the values were obtained:
Assay type in all cases: functional
[1] = system: Aspergillus niger; test: Antifungal activity against Aspergillus niger at 20 ug after 48 hrs by cup diffusion method; details: read-out: IZ
Outline: (§1)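 Cup diffusion on 9 cm plates seeded with 1 × 10⁶ cfu of fungi, with spores adjusted to at least 1 × 10⁶ cfu/ml in potato dextrose broth. Compound in DMF was placed in 5 mm agar cups and left 1 h to diffuse. Plates were incubated at 28 °C for 48 h and the inhibition zone read in mm. DMF was the negative control.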

[2] = system: Aspergillus niger; test: Antifungal activity against Aspergillus niger after 48 hrs by cup diffusion method
[3] = system: Staphylococcus aureus; test: Antibacterial activity against Staphylococcus aureus MTCC 737 at 20 ug after 24 hrs by cup diffusion method; details: MTCC 737, 24 h, read-out: IZ
Outline: (§2)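 Agar cup diffusion. Plates of sterile medium in 9 cm dishes were seeded with 1 × 10⁵ cfu of bacteria, with the suspension adjusted to at least 1 × 10⁵ cfu/ml in nutrient broth. Compound in DMF was placed in 5 mm cups and pre-diffused for 1 h. Plates were incubated at 37 °C for 24 h and the inhibition zone measured in mm. DMF served as negative control.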

[4] = system: Escherichia coli; test: Antibacterial activity against Escherichia coli MTCC 443 after 24 hrs by cup diffusion method
[5] = system: Aspergillus flavus; test: Antifungal activity against Aspergillus flavus after 48 hrs by cup diffusion method
[6] = system: Escherichia coli; test: Antibacterial activity against Escherichia coli MTCC 443 at 20 ug after 24 hrs by cup diffusion method; details: MTCC 443, 24 h, read-out: IZ; outline: as §2
[7] = system: Aspergillus flavus; test: Antifungal activity against Aspergillus flavus at 20 ug after 48 hrs by cup diffusion method; details: for zone of inhibition at 20 µg/disc: read-out: IZ; outline: as §1
[8] = system: Fusarium oxysporum; test: Antifungal activity against Fusarium oxysporum at 20 ug after 48 hrs by cup diffusion method; details: for zone of inhibition at 20 µg/disc: read-out: IZ; outline: as §1
[9] = system: Staphylococcus aureus; test: Antibacterial activity against Staphylococcus aureus MTCC 737 after 24 hrs by cup diffusion method
[10] = system: Pseudomonas aeruginosa; test: Antibacterial activity against Pseudomonas aeruginosa MTCC 1688 after 24 hrs by cup diffusion method
[11] = system: Klebsiella pneumoniae; test: Antibacterial activity against Klebsiella pneumoniae […] after 24 hrs by cup diffusion method
[12] = system: Fusarium verticillioides; test: Antifungal activity against Fusarium moniliforme after 48 hrs by cup diffusion method
[13] = system: Fusarium oxysporum; test: Antifungal activity against Fusarium oxysporum after 48 hrs by cup diffusion method
[14] = system: Fusarium verticillioides; test: Antifungal activity against Fusarium moniliforme at 20 ug after 48 hrs by cup diffusion method; details: for zone of inhibition at 20 µg/disc: read-out: IZ; outline: as §1
[15] = system: Pseudomonas aeruginosa; test: Antibacterial activity against Pseudomonas aeruginosa MTCC 1688 at 20 ug after 24 hrs by cup diffusion method; details: MTCC 1688, 24 h, read-out: IZ; outline: as §2
[16] = system: Klebsiella pneumoniae; test: Antibacterial activity against Klebsiella pneumoniae […] at 20 ug after 24 hrs by cup diffusion method; details: for zone of inhibition at 20 µg/disc: read-out: IZ; outline: as §2

Molecule | zone of inhibition at 20 µg/disc [1] | MIC [2] | zone of inhibition at 20 µg/disc [3] | MIC ([4]; MTCC 443, 24 h) | MIC [5] | zone of inhibition at 20 µg/disc [6] | zone of inhibition at 20 µg/disc [7] | zone of inhibition at 20 µg/disc [8] | MIC ([9]; MTCC 737, 24 h) | MIC ([10]; MTCC 1688, 24 h) | MIC [11] | MIC [12] | MIC [13] | zone of inhibition at 20 µg/disc [14] | zone of inhibition at 20 µg/disc [15] | zone of inhibition at 20 µg/disc [16] | other results
COc1ccc(C2=NOC(CCl)CC2)cc1OC (stereo unspecified) | 18.7 mm | 20 µg/mL (≈ 74.1 µM) | 17.8 mm | 20 µg/mL (≈ 74.1 µM) | 15 µg/mL (≈ 55.6 µM) | 13.8 mm | 20.8 mm | 28.7 mm | 10 µg/mL (≈ 37.1 µM) | 15 µg/mL (≈ 55.6 µM) | 10 µg/mL (≈ 37.1 µM) | 15 µg/mL (≈ 55.6 µM) | 10 µg/mL (≈ 37.1 µM) | 26.5 mm | 9.83 mm | 17 mm | 
CCOC(=O)C1CCC(c2ccc(C)c(C)c2)=NO1 (stereo unspecified) | 11.5 mm | 20 µg/mL (≈ 76.5 µM) | 17.8 mm | 20 µg/mL (≈ 76.5 µM) | 15 µg/mL (≈ 57.4 µM) | 13.5 mm | 12.7 mm | 19.8 mm | 10 µg/mL (≈ 38.3 µM) | 20 µg/mL (≈ 76.5 µM) | 15 µg/mL (≈ 57.4 µM) | 25 µg/mL (≈ 95.7 µM) | 15 µg/mL (≈ 57.4 µM) | 16.7 mm | 12.8 mm | 16.7 mm | 
Cc1ccc(C2=NOC(CO)CC2)cc1C (stereo unspecified) | 10.7 mm | 30 µg/mL (≈ 137 µM) | 14.8 mm | 25 µg/mL (≈ 114 µM) | 35 µg/mL (≈ 160 µM) | 13.7 mm | 8.66 mm | 19.8 mm | 15 µg/mL (≈ 68.4 µM) | 25 µg/mL (≈ 114 µM) | 20 µg/mL (≈ 91.2 µM) | 35 µg/mL (≈ 160 µM) | 25 µg/mL (≈ 114 µM) | 14.7 mm | 12.8 mm | 17.7 mm | 
COc1ccc(C2=NOC(CO)CC2)cc1OC (stereo unspecified) | 7.83 mm | 40 µg/mL (≈ 159 µM) | 7.66 mm | 35 µg/mL (≈ 139 µM) | 40 µg/mL (≈ 159 µM) | 8.5 mm | 8.5 mm | 16.5 mm | 20 µg/mL (≈ 79.6 µM) | 20 µg/mL (≈ 79.6 µM) | 25 µg/mL (≈ 99.5 µM) | 35 µg/mL (≈ 139 µM) | 30 µg/mL (≈ 119 µM) | 10.8 mm | 10.5 mm | 14.5 mm | 
Cc1ccc(C2=NOC(CO)CC2)cc1 (stereo unspecified) | 11.5 mm | 35 µg/mL (≈ 171 µM) | 7.5 mm | 35 µg/mL (≈ 171 µM) | 30 µg/mL (≈ 146 µM) | 8.83 mm | 12.5 mm | 19.8 mm | 25 µg/mL (≈ 122 µM) | 25 µg/mL (≈ 122 µM) | 30 µg/mL (≈ 146 µM) | 30 µg/mL (≈ 146 µM) | 25 µg/mL (≈ 122 µM) | 15.8 mm | 10.8 mm | 19.8 mm | 
CC1(C)S[C@@H]2[C@H](NC(=O)Cc3ccccc3)C(=O)N2[C@H]1C(=O)O [PENICILLIN G] |  |  | 9.38 mm |  |  | 0 mm |  |  |  |  |  |  |  |  | 0 mm | 0 mm | 
N#CC1CCC(c2ccc3c(c2)CCC3)=NO1 (stereo unspecified) | 10.7 mm | 35 µg/mL (≈ 155 µM) | 17.7 mm | 25 µg/mL (≈ 110 µM) | 40 µg/mL (≈ 177 µM) | 15.5 mm | 9.5 mm | 17.7 mm | 15 µg/mL (≈ 66.3 µM) | 15 µg/mL (≈ 66.3 µM) | 20 µg/mL (≈ 88.4 µM) | 40 µg/mL (≈ 177 µM) | 35 µg/mL (≈ 155 µM) | 13.5 mm | 31.5 mm | 23.8 mm | 
COc1ccc(C2=NOC(Cc3ccc4c(c3)OCO4)CC2)cc1 (stereo unspecified) | 10.7 mm | 35 µg/mL (≈ 108 µM) | 21.7 mm | 25 µg/mL (≈ 76.8 µM) | 40 µg/mL (≈ 123 µM) | 21.8 mm | 9.66 mm | 16.8 mm | 15 µg/mL (≈ 46.1 µM) | 20 µg/mL (≈ 61.5 µM) | 15 µg/mL (≈ 46.1 µM) | 35 µg/mL (≈ 108 µM) | 35 µg/mL (≈ 108 µM) | 12.8 mm | 31.8 mm | 19.7 mm | 
ClCC1CCC(c2ccc3c(c2)CCC3)=NO1 (stereo unspecified) | 28.8 mm | 15 µg/mL (≈ 60.1 µM) | 13.5 mm | 20 µg/mL (≈ 80.1 µM) | 10 µg/mL (≈ 40 µM) | 11.8 mm | 32.8 mm | 38.5 mm | 10 µg/mL (≈ 40 µM) | 15 µg/mL (≈ 60.1 µM) | 15 µg/mL (≈ 60.1 µM) | 20 µg/mL (≈ 80.1 µM) | 10 µg/mL (≈ 40 µM) | 34.5 mm | 34.5 mm | 25.8 mm | 
COc1ccc(C2=NOC(C#N)CC2)cc1OC (stereo unspecified) | 11.5 mm | 35 µg/mL (≈ 142 µM) | 15.5 mm | 25 µg/mL (≈ 102 µM) | 35 µg/mL (≈ 142 µM) | 10.5 mm | 10.5 mm | 15.5 mm | 15 µg/mL (≈ 60.9 µM) | 10 µg/mL (≈ 40.6 µM) | 15 µg/mL (≈ 60.9 µM) | 30 µg/mL (≈ 122 µM) | 30 µg/mL (≈ 122 µM) | 12.8 mm | 24.5 mm | 7.75 mm | 
CCOC(=O)C1CCC(c2ccc3c(c2)CCC3)=NO1 (stereo unspecified) | 26.7 mm | 15 µg/mL (≈ 54.9 µM) | 18.7 mm | 30 µg/mL (≈ 110 µM) | 10 µg/mL (≈ 36.6 µM) | 10.7 mm | 28.5 mm | 36.5 mm | 20 µg/mL (≈ 73.2 µM) | 20 µg/mL (≈ 73.2 µM) | 25 µg/mL (≈ 91.5 µM) | 20 µg/mL (≈ 73.2 µM) | 10 µg/mL (≈ 36.6 µM) | 32.8 mm | 13.4 mm | 13.5 mm | 
COc1ccc(C2=NOC(Cc3ccc4c(c3)OCO4)CC2)cc1OC (stereo unspecified) | 7.75 mm | 40 µg/mL (≈ 113 µM) | 16.5 mm | 25 µg/mL (≈ 70.3 µM) | 40 µg/mL (≈ 113 µM) | 8.12 mm | 8.12 mm | 15.8 mm | 10 µg/mL (≈ 28.1 µM) | 20 µg/mL (≈ 56.3 µM) | 15 µg/mL (≈ 42.2 µM) | 35 µg/mL (≈ 98.5 µM) | 30 µg/mL (≈ 84.4 µM) | 11.2 mm | 14.1 mm | 17.5 mm | 
Cc1ccc(C2=NOC(Cc3ccc4c(c3)OCO4)CC2)cc1C (stereo unspecified) | 15.7 mm | 15 µg/mL (≈ 46.4 µM) | 21.3 mm | 30 µg/mL (≈ 92.8 µM) | 10 µg/mL (≈ 30.9 µM) | 11.5 mm | 18.8 mm | 25.3 mm | 15 µg/mL (≈ 46.4 µM) | 20 µg/mL (≈ 61.8 µM) | 20 µg/mL (≈ 61.8 µM) | 20 µg/mL (≈ 61.8 µM) | 10 µg/mL (≈ 30.9 µM) | 22.8 mm | 11 mm | 15.5 mm | 
Cc1ccc(C2=NOC(CCl)CC2)cc1C (stereo unspecified) | 8.5 mm | 15 µg/mL (≈ 63.1 µM) | 20.7 mm | 20 µg/mL (≈ 84.1 µM) | 15 µg/mL (≈ 63.1 µM) | 14.8 mm | 9.5 mm | 20.7 mm | 10 µg/mL (≈ 42.1 µM) | 15 µg/mL (≈ 63.1 µM) | 15 µg/mL (≈ 63.1 µM) | 20 µg/mL (≈ 84.1 µM) | 10 µg/mL (≈ 42.1 µM) | 11.5 mm | 17.6 mm | 15.8 mm | 
COc1ccc(C2=NOC(CO)CC2)cc1 (stereo unspecified) | 8.66 mm | 40 µg/mL (≈ 181 µM) | 10.8 mm | 35 µg/mL (≈ 158 µM) | 35 µg/mL (≈ 158 µM) | 10.7 mm | 7.83 mm | 19.5 mm | 20 µg/mL (≈ 90.4 µM) | 20 µg/mL (≈ 90.4 µM) | 25 µg/mL (≈ 113 µM) | 35 µg/mL (≈ 158 µM) | 30 µg/mL (≈ 136 µM) | 17.6 mm | 16.7 mm | 15.5 mm | 
COc1ccc(C2=NOC(C#N)CC2)cc1 (stereo unspecified) | 9.5 mm | 40 µg/mL (≈ 185 µM) | 9.5 mm | 25 µg/mL (≈ 116 µM) | 35 µg/mL (≈ 162 µM) | 10.2 mm | 8.5 mm | 18.5 mm | 10 µg/mL (≈ 46.2 µM) | 15 µg/mL (≈ 69.4 µM) | 15 µg/mL (≈ 69.4 µM) | 35 µg/mL (≈ 162 µM) | 30 µg/mL (≈ 139 µM) | 13.4 mm | 12.2 mm | 6.66 mm | 
NYSTATIN |  | 10 µg/mL |  |  | 15 µg/mL |  |  |  |  |  |  | 15 µg/mL | 20 µg/mL |  |  |  | inhibition zone (IZ) [7]: 13.2 mm; inhibition zone (IZ) [8]: 16.6 mm; inhibition zone (IZ) [14]: 15.6 mm
GENTAMICIN |  |  |  |  |  |  |  |  |  |  | 15 µg/mL |  |  |  |  |  | MIC [4]: 20 µg/mL; MIC [9]: 15 µg/mL; MIC [10]: 15 µg/mL; inhibition zone (IZ) [16]: 17.5 mm
